High-throughput results: PubChem BioAssay, The Scripps Research Institute Molecular Screening Center
CHO parental Ca: counter-screen for OX1R antagonists: effect in parental CHO cells; parental CHO-K1, ATP-induced calcium, Fluo-8 fluorescence; inhibition, % at 5.6 µM; actives 0.63% (n = 330,000);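 active = inhibition above that plate's mean sample inhibition plus 3 SD, cut at about 26% in these data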;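 also: 0% = ATP-challenged DMSO wells and 100% = DMSO wells without ATP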
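Test system: parental CHO cells; detection: calcium-sensitive Fluo-8 fluorescence; evaluation: percent inhibition of calcium signal; also added: ATP as calcium-mobilizing challenge; repeats: one well per compound; control set: ATP-challenged DMSO wells low, unchallenged DMSO wells high; compound: single nominal dose of 5.6 µM per compound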
TAAR1 ag: human TAAR1 agonism; Q96RJ0; CHO RD-HGA16 TAAR1, Fluo-8 calcium fluorescence; vehicle wells 0%, saturating PEA agonist 100%; activation, % at 3 µM; actives 0.99% (n = 360,000); AID 624467;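 active = activation above the mean activation of all test compounds in the run plus 3 SD, cut at about 38% in these data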
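Test system: RD-HGA16 (CHO) cells co-expressing Gα16 and hTAAR1 | Doses: Single dose, 3 µM | Schedule: 17-24 h seeding, 75 min 37 °C dye, 30 min RT | Evaluation: % activation from peak over basal fluorescence ratio, DMSO-to-PEA scaled | Technique: Kinetic Fluo-8 calcium fluorescence | Benchmarks: Low control DMSO, high control PEA (EC100)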
TAAR1 antagonist: human TAAR1 antagonism; CHO RD-HGA16 TAAR1, Fluo-8 calcium fluorescence, antagonist; Q96RJ0; AID 624466; actives 1.5% (n = 360,000); inhibition, % at 3 µM;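 active = inhibition above a per-plate cutoff, the mean inhibition of test compounds on that plate plus 3 SD, cut at about 49% in these data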;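 also: 0% = DMSO plus EC80 beta-PEA response and 100% = DMSO alone without agonist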
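Assay system: CHO-derived RD-HGA16 cells stably expressing human TAAR1 plus Gα16. Timing: 140 s kinetic read after compound, 140 s after agonist. Technique: kinetic Fluo-8 calcium fluorescence measurement. Measure: % inhibition of agonist calcium response.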
OX1R antag-1: blocks the human orexin 1 receptor | inhibition, % at 6.6 µM | actives 1.8% (n = 330,000) | OX1R-expressing cells, FRET antagonist read-out | O43613; in the data active = inhibition mostly above about 38%, no sharp cut-off; inactive = mostly below about 40%;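 also: 0% = agonist challenge alone and 100% = reference antagonist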
Target sequence (O43613 whole entry, looked up): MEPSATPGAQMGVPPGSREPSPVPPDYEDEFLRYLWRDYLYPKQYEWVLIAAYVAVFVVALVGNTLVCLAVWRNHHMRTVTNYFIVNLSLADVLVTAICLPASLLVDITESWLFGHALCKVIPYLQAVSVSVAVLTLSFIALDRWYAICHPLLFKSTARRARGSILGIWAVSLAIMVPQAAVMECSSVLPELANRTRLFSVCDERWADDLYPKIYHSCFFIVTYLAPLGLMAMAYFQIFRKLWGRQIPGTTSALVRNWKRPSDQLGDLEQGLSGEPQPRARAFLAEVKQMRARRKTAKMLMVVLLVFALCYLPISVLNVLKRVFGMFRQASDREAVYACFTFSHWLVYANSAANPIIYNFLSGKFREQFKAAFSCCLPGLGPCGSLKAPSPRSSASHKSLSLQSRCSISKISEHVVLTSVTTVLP
OX1R antag-2: blocks the human orexin 1 receptor | CHO/OX1R cells, Fluo-8 calcium fluorescence, orexin A | inhibition, % at 5 µM | O43613 | actives 0.43% (n = 330,000) | AID 434989;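 active = inhibition above its plate's threshold, mean inhibition of all tested compounds on the plate plus 3 SD, cut at about 37% in these data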;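 also: 0% = orexin A challenge wells and 100% = SB-334867-A antagonist wells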
Active calls of the source: *; / = no result given. This is a sample that favours compounds with a hit; in the whole collection about 4% have one here.

SMILES	CHO parental Ca	TAAR1 ag	TAAR1 antagonist	OX1R antag-1	OX1R antag-2
CC(=O)NCCNc1nc2cc(-c3ccc(C(=O)N4CCN(C)CC4)cc3)sc2c(=O)n1C	/	3	-11	/	/
COc1ccc(NC(=O)c2sc3nc(N4CCOCC4)c4c(c3c2N)CC(C)(C)OC4)c(OC)c1	-12	2	-19	20	-18
C=CCNc1nc(NCCCN2CCCC2=O)c2sc(-c3ccccc3)cc2n1	/	2	-4	/	/
O=C(C(=O)N1CCN(C(=O)C2CCCC2)CC1)c1cccc(C(F)(F)F)c1	/	0	-19	/	/
Cc1csc(=O)n1CC(=O)OCc1cccc2ccccc12	-23	6	16	46*	2
COc1ccc(-c2coc3c(C(=O)NCc4ccc(OC)c(OC)c4)cccc23)c(C)c1	/	4	56*	/	/
COc1cccc(CNS(=O)(=O)c2cc(Br)ccc2Br)c1OC	/	2	-3	/	/
Cc1cc(C)cc(OCC(=O)NNC(=O)c2cc3ccccc3o2)c1	-11	3	-4	9	-4
CN(C)c1ccc(NC(=O)Nc2ccc3snnc3c2)cc1	21	22	58*	54	30
OC[C@H]1O[C@@H](c2nc(-c3ccc4[nH]ccc4c3)no2)[C@H](O)[C@@H](O)[C@H]1O	/	2	-11	/	/
CNc1nc(SC)n(C)c(=O)c1N=O	-8	/	/	48*	-6
O=C(O)c1cccc(NS(=O)(=O)c2ccc3nnn(O)c3c2)c1	-10	-1	-7	2	-23
COC(=O)c1sc(-c2ccc(C(C)(C)C)cc2)cc1NC(=O)COCC(=O)O	-4	9	50*	11	0
Cn1c(SCc2ccc([N+](=O)[O-])cc2)nnc1-c1ccncc1	-14	-1	5	25	-7
COc1ccccc1C(=O)Nc1ccnn1C1CCN(Cc2ccn[nH]2)CC1	0	3	-14	19	-5
COc1ccc(C(=O)Nc2ccc3ccccc3n2)c(OC)c1OC	-17	6	42	57*	-1
COCCNC(=O)c1cc2c(=O)n3cccc(C)c3nc2n(Cc2ccncc2)c1=N	-9	7	1	49*	-21
COC(=O)C1=C(C)N(Cc2cccc(C(F)(F)F)c2)C(=NCc2ccccc2C(F)(F)F)NC1c1cccc(F)c1 (stereo not drawn)	/	6	3	/	/
COc1ccc(NC(=O)c2c(OC)cccc2OC)c(OC)c1	-22	4	-9	46*	-34
CCOc1cc(CNC2CCCC2)cc(Cl)c1OCc1ccc(F)cc1	12	40*	16	20	6
CCn1c(N2CCN(S(=O)(=O)CC)CC2)nc2ccccc21	-15	4	-10	15	10
CCc1ccc(NC(=O)C2C3CCC(O3)C2C(=O)O)cc1 (stereo not drawn)	3	2	0	15	-9
COc1cc(OC)cc(N(C(=O)CNC(=O)c2ccco2)C(C(=O)NCC2CCCO2)c2ccccc2)c1 (stereo not drawn)	-18	15	52*	22	-22
N=c1c(C(=O)NC2CCCCC2)cc2c(=O)n3ccccc3nc2n1CC1CCCO1 (stereo not drawn)	-6	-4	-13	60*	-13
O=C(COc1cccc2ccccc12)Nc1ccc(Cl)cc1C(=O)O	-10	0	-22	40	-6
SMILES	CHO parental Ca	TAAR1 ag	TAAR1 antagonist	OX1R antag-1	OX1R antag-2
O=C(Nc1cccc(Cl)c1)C1=Cc2cc(Cl)ccc2OC1	-6	4	22	53	7
C=CCC1(CC=C)CCCN1C(=O)c1cc(COc2ccc(F)c(F)c2)on1	9	6	38	13	-6
Cc1cc(C(=O)N/N=C/c2ccc3ccccc3c2)n[nH]1	/	2	-17	/	/
CCCCOc1ncnc2c1[nH]c1ccccc12	28	2	3	73*	36
COc1ccc(N(CC(=O)Nc2ccc(OC)c(OC)c2)S(=O)(=O)c2ccccc2)cc1Cl	-16	1	-4	6	-33
CC(C)(C)OC(=O)NCCCCCNC(=O)c1nc[nH]c1C(=O)NCc1ccc(CNC(=O)OC(C)(C)C)cc1	40*	23	81*	15	58*
CC1CCCC(C)N1C(=O)c1ccc2c(c1)S(=O)(=O)c1ccccc1C2=O (stereo not drawn)	-15	0	7	42*	-22
C=C1[C@@H](C)CN[C@@H]1CCO	/	10	-9	/	/
COc1ccc(-c2cn3cc(C(=O)NN)ccc3n2)cc1	54*	1	-7	27	57*
Cc1ccccc1C(=O)c1cccn1CC(=O)NCC(C)c1ccccc1 (stereo not drawn)	-23	0	3	39*	16
CCc1ccc(NC(=O)Cc2c(C(=O)O)n(C)c3ccccc23)cc1	-12	4	3	10	-7
COC(=O)c1cc2c(c3c4cc(C)ccc4n(S(=O)(=O)c4ccc(OC)cc4)c13)C(=O)N(Cc1ccc(C(F)(F)F)cc1)C2	/	0	-20	/	/
O=C(NCC(=O)N1CCN(Cc2ccccc2)CC1)c1ccc(Cl)cc1	-15	0	-17	18	-16
O=C(NC(=S)N1CCN(Cc2ccccc2)CC1)c1ccco1	100*	1	-12	-1	-17
CC1CCN(C(=O)C2CCCN(S(=O)(=O)c3ccc4c(c3)CC(C)N4C(=O)C3CC3)C2)CC1 (stereo not drawn)	-17	1	-4	12	-43
C[C@H]1CN([C@@H](C)CO)C(=O)c2cccc(NC(=O)c3nc4ccccc4s3)c2O[C@H]1CN(C)C(=O)Nc1ccc(F)cc1	-7	33	55*	2	2
COc1ccc(OC)c(NC(=O)c2cc(-c3cc(C)cc(C)c3O)n[nH]2)c1	-17	0	-8	62*	27
O=C(NC1CCCC1)c1cc(COc2ccc3ncccc3c2)on1	52*	/	/	24	31
O=C1C2C3C=CC(C3)C2C(=O)N1c1ccccc1OS(=O)(=O)c1ccccc1 (stereo not drawn)	-16	-1	1	71*	5
C#CCN(Cc1ccco1)C(=O)c1nnc2c3ccccc3n(S(=O)(=O)c3ccccc3)c2n1	/	0	-14	/	/
Oc1c(Br)cc(Br)c(/C=N/n2c(-c3ccccc3)n[nH]c2=S)c1Br	-3	0	-13	71*	3
Cc1ccc(-c2nnn(CC(=O)N(c3ccccc3F)C(C(=O)NC3CCCC3)c3ccco3)n2)o1 (stereo not drawn)	-2	/	/	45*	10
COc1ccc(-c2c(=O)n(OCc3ccccn3)c3ccccc3[n+]2[O-])cc1OC	-16	4	7	55*	-22
O=C(N/N=C/C=C\c1cccc([N+](=O)[O-])c1)c1cccnc1	-4	7	-6	36*	-20
O=C1/C(=C\c2ccc(O)cc2)SC(=S)N1c1cccnc1	58*	30	34	12	23
